The source made the active and inactive calls. The calls are words filed in the database; no cut-off is given here.
Key:
Tubulin (Homo sapiens) [1] = molecular target: T1, Tubulin (Homo sapiens) (UniProt P68371+Q9H4B7+P0DPH7+P68366+Q13509+Q71U36+P04350+Q3ZCM7+P07437+P68363+Q9BQE3+Q6PEY2+Q13885+Q9BVA1+Q9BUF5); assay: Inhibition of [3H]colchicine binding to tubulin (unknown origin) at 5 uM relative to control; assay type: protein-complex assay
Tubulin (Homo sapiens) [2] = molecular target: T1, Tubulin (Homo sapiens); assay: Inhibition of [3H]colchicine binding to tubulin (unknown origin) at 0.5 uM relative to control; assay type: protein-complex assay
Tubulin = assay: Inhibition of tubulin assembly (unknown origin); assay type: protein-complex assay, Homo sapiens
MCF7 [3] = assay: Antiproliferative activity against human MCF7 cells; assay type: functional, cell-based
MCF7 [4] = assay: Antiproliferative activity against human MCF7 cells expressing TUBB3; assay type: functional, cell-based
[5] = Resistance ratio of EC50 for antiproliferative activity against human MCF7 cells expressing TUBB3 to EC50 for antiproliferative activity against human MCF7 cells; assay type: functional
Procedure, shortened: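 Resistance ratio: EC50 in MCF-7 cells overexpressing βIII-tubulin divided by EC50 in parental wild-type MCF-7 cells.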

MCF7 [6] = assay: Potency index, ratio of EC50 of paclitaxel to EC50 of compound for antiproliferative activity against human MCF7 cells; assay type: functional
MCF7 [7] = assay: Potency index, ratio of EC50 of paclitaxel to EC50 of compound for antiproliferative activity against human MCF7 cells expressing TUBB3; assay type: functional
OVCAR-8 [8] = assay: Antiproliferative activity against human OVCAR-8 cells; assay type: functional, cell-based
NCI/ADR-RES [9] = assay: Antiproliferative activity against human NCI/ADR-RES cells overexpressing Pgp; assay type: functional, cell-based
MCF7 [10] = assay: Antitumor activity against human MCF7 cells expressing TUBB3 xenografted in athymic mouse assessed as reduction in tumor growth at 30 mg/kg administered twice in a week; assay type: functional, organism-based
Procedure, shortened: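 βIII-tubulin-overexpressing MCF-7 cells in Matrigel implanted into mammary fat pad #4 of 8-week-old female athymic mice. […] Tumor volumes measured over time and analysed by two-way repeated-measures ANOVA. Body weight change at day 41 analysed by one-way ANOVA. n = 7 control, 8 per treated group.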

[11] = Toxicity in athymic mouse xenografted with human MCF7 cells expressing TUBB3 assessed as effect on body weight at 30 mg/kg administered twice in a week; assay type: organism-based; conditions: in vivo
Procedure, shortened: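 MCF-7 TUBB3 cells (10^7 in 100 uL Matrigel) implanted into mammary fat pad #4 of 8-week-old female athymic mice. Dosing was 30 mg/kg twice weekly. Body weight was expressed as percent change at day 41 versus starting weight and analysed by one-way ANOVA, n = 8.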

CCRF-CEM = assay: Growth inhibition of human CCRF-CEM cells incubated for 48 hrs by sulforhodamine B assay; assay type: functional
HL-60(TB) = assay: Growth inhibition of human HL-60(TB) cells incubated for 48 hrs by sulforhodamine B assay; assay type: functional
K562 = assay: Growth inhibition of human K562 cells incubated for 48 hrs by sulforhodamine B assay; assay type: functional
MOLT-4 = assay: Growth inhibition of human MOLT-4 cells incubated for 48 hrs by sulforhodamine B assay; assay type: functional
RPMI-8226 = assay: Growth inhibition of human RPMI-8226 cells incubated for 48 hrs by sulforhodamine B assay; assay type: functional
SR = assay: Growth inhibition of human SR cells incubated for 48 hrs by sulforhodamine B assay; assay type: functional
A549 = assay: Growth inhibition of human A549 cells incubated for 48 hrs by sulforhodamine B assay; assay type: functional
EKVX = assay: Growth inhibition of human EKVX cells incubated for 48 hrs by sulforhodamine B assay; assay type: functional
HOP-62 = assay: Growth inhibition of human HOP-62 cells incubated for 48 hrs by sulforhodamine B assay; assay type: functional
HOP-92 = assay: Growth inhibition of human HOP-92 cells incubated for 48 hrs by sulforhodamine B assay; assay type: functional
NCI-H226 = assay: Growth inhibition of human NCI-H226 cells incubated for 48 hrs by sulforhodamine B assay; assay type: functional
NCI-H23 = assay: Growth inhibition of human NCI-H23 cells incubated for 48 hrs by sulforhodamine B assay; assay type: functional
NCI-H322M = assay: Growth inhibition of human NCI-H322M cells incubated for 48 hrs by sulforhodamine B assay; assay type: functional
NCI-H460 = assay: Growth inhibition of human NCI-H460 cells incubated for 48 hrs by sulforhodamine B assay; assay type: functional
NCI-H522 = assay: Growth inhibition of human NCI-H522 cells incubated for 48 hrs by sulforhodamine B assay; assay type: functional
COLO 205 = assay: Growth inhibition of human COLO 205 cells incubated for 48 hrs by sulforhodamine B assay; assay type: functional
HCC 2998 = assay: Growth inhibition of human HCC 2998 cells incubated for 48 hrs by sulforhodamine B assay; assay type: functional
HCT-116 = assay: Growth inhibition of human HCT-116 cells incubated for 48 hrs by sulforhodamine B assay; assay type: functional
HCT-15 = assay: Growth inhibition of human HCT-15 cells incubated for 48 hrs by sulforhodamine B assay; assay type: functional
HCT-29 = assay: Growth inhibition of […] incubated for 48 hrs by sulforhodamine B assay; assay type: functional
KM12 = assay: Growth inhibition of human KM12 cells incubated for 48 hrs by sulforhodamine B assay; assay type: functional
SW-620 = assay: Growth inhibition of human SW-620 cells incubated for 48 hrs by sulforhodamine B assay; assay type: functional
SF-268 = assay: Growth inhibition of human SF-268 cells incubated for 48 hrs by sulforhodamine B assay; assay type: functional
SF-295 = assay: Growth inhibition of human SF-295 cells incubated for 48 hrs by sulforhodamine B assay; assay type: functional
SF-539 = assay: Growth inhibition of human SF-539 cells incubated for 48 hrs by sulforhodamine B assay; assay type: functional
SNB-19 = assay: Growth inhibition of human SNB-19 cells incubated for 48 hrs by sulforhodamine B assay; assay type: functional
SNB-75 = assay: Growth inhibition of human SNB-75 cells incubated for 48 hrs by sulforhodamine B assay; assay type: functional
U-251 = assay: Growth inhibition of human U-251 cells incubated for 48 hrs by sulforhodamine B assay; assay type: functional
LOX IMVI = assay: Growth inhibition of human LOX IMVI cells incubated for 48 hrs by sulforhodamine B assay; assay type: functional
Malme-3M = assay: Growth inhibition of human Malme-3M cells incubated for 48 hrs by sulforhodamine B assay; assay type: functional
M14 = assay: Growth inhibition of human M14 cells incubated for 48 hrs by sulforhodamine B assay; assay type: functional
MDA-MB-435 = assay: Growth inhibition of human MDA-MB-435 cells incubated for 48 hrs by sulforhodamine B assay; assay type: functional
SK-MEL-2 = assay: Growth inhibition of human SK-MEL-2 cells incubated for 48 hrs by sulforhodamine B assay; assay type: functional
SK-MEL-28 = assay: Growth inhibition of human SK-MEL-28 cells incubated for 48 hrs by sulforhodamine B assay; assay type: functional
SK-MEL-5 = assay: Growth inhibition of human SK-MEL-5 cells incubated for 48 hrs by sulforhodamine B assay; assay type: functional
UACC-257 = assay: Growth inhibition of human UACC-257 cells incubated for 48 hrs by sulforhodamine B assay; assay type: functional
UACC-62 = assay: Growth inhibition of human UACC-62 cells incubated for 48 hrs by sulforhodamine B assay; assay type: functional
IGROV-1 = assay: Growth inhibition of human IGROV-1 cells incubated for 48 hrs by sulforhodamine B assay; assay type: functional
OVCAR-3 = assay: Growth inhibition of human OVCAR-3 cells incubated for 48 hrs by sulforhodamine B assay; assay type: functional
OVCAR-4 = assay: Growth inhibition of human OVCAR-4 cells incubated for 48 hrs by sulforhodamine B assay; assay type: functional
OVCAR-5 = assay: Growth inhibition of human OVCAR-5 cells incubated for 48 hrs by sulforhodamine B assay; assay type: functional
OVCAR-8 [12] = assay: Growth inhibition of human OVCAR-8 cells incubated for 48 hrs by sulforhodamine B assay; assay type: functional
NCI/ADR-RES [13] = assay: Growth inhibition of human NCI/ADR-RES cells incubated for 48 hrs by sulforhodamine B assay; assay type: functional
SK-OV-3 = assay: Growth inhibition of human SK-OV-3 cells incubated for 48 hrs by sulforhodamine B assay; assay type: functional
786-0 = assay: Growth inhibition of human 786-0 cells incubated for 48 hrs by sulforhodamine B assay; assay type: functional
A498 = assay: Growth inhibition of human A498 cells incubated for 48 hrs by sulforhodamine B assay; assay type: functional
ACHN = assay: Growth inhibition of human ACHN cells incubated for 48 hrs by sulforhodamine B assay; assay type: functional
CAKI-1 = assay: Growth inhibition of human CAKI-1 cells incubated for 48 hrs by sulforhodamine B assay; assay type: functional
RXF 393 = assay: Growth inhibition of human RXF 393 cells incubated for 48 hrs by sulforhodamine B assay; assay type: functional
SN12C = assay: Growth inhibition of human SN12C cells incubated for 48 hrs by sulforhodamine B assay; assay type: functional
TK-10 = assay: Growth inhibition of human TK-10 cells incubated for 48 hrs by sulforhodamine B assay; assay type: functional
UO-31 = assay: Growth inhibition of human UO-31 cells incubated for 48 hrs by sulforhodamine B assay; assay type: functional
PC-3 = assay: Growth inhibition of human PC-3 cells incubated for 48 hrs by sulforhodamine B assay; assay type: functional
DU-145 = assay: Growth inhibition of human DU-145 cells incubated for 48 hrs by sulforhodamine B assay; assay type: functional
MCF7 [14] = assay: Growth inhibition of human MCF7 cells incubated for 48 hrs by sulforhodamine B assay; assay type: functional
MDA-MB-231 = assay: Growth inhibition of human MDA-MB-231 cells incubated for 48 hrs by sulforhodamine B assay; assay type: functional
Hs-578T = assay: Growth inhibition of human HS-578T cells incubated for 48 hrs by sulforhodamine B assay; assay type: functional
BT-549 = assay: Growth inhibition of human BT-549 cells incubated for 48 hrs by sulforhodamine B assay; assay type: functional
T47D = assay: Growth inhibition of human T47D cells incubated for 48 hrs by sulforhodamine B assay; assay type: functional
MDA-MB-468 = assay: Growth inhibition of human MDA-MB-468 cells incubated for 48 hrs by sulforhodamine B assay; assay type: functional
[15] = Resistance ratio of IC50 for antiproliferative activity against human NCI/ADR-RES cells expressing Pgp to IC50 for antiproliferative activity against human OVCAR-8 cells; assay type: functional
Procedure, shortened: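 Resistance ratio: IC50 in Pgp-overexpressing NCI/ADR-RES cells divided by IC50 in parental OVCAR-8 cells.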

COc1ccc(N(C)c2nc(Cl)nc3cnn(C)c23)cc1
inhibition (Tubulin (Homo sapiens) [1]): 94%
inhibition (Tubulin (Homo sapiens) [2]): 68%
IC50 (Tubulin): 0.45 µM
EC50 (MCF7 [3]): 0.002 µM
EC50 (MCF7 [4]): 0.0033 µM
Ratio EC50 [5]: 1.1
Ratio EC50 (MCF7 [6]): 100
Ratio EC50 (MCF7 [7]): 600
IC50 (OVCAR-8 [8]): 0.009 µM
IC50 (NCI/ADR-RES [9]): 0.005 µM
TGI (MCF7 [10]): Active
Activity [11]: Non-Toxic
GI50 (CCRF-CEM): 0.00996 µM
GI50 (HL-60(TB)): 0.0112 µM
GI50 (K562): 0.00646 µM
GI50 (MOLT-4): 0.0199 µM
GI50 (RPMI-8226): 0.0153 µM
GI50 (SR): 0.00964 µM
GI50 (A549): 0.0127 µM
GI50 (EKVX): 0.0155 µM
GI50 (HOP-62): 0.0154 µM
GI50 (HOP-92): 0.016 µM
GI50 (NCI-H226): 0.00949 µM
GI50 (NCI-H23): 0.0119 µM
GI50 (NCI-H322M): 0.0141 µM
GI50 (NCI-H460): 0.00452 µM
GI50 (NCI-H522): 0.0144 µM
GI50 (COLO 205): 0.00978 µM
GI50 (HCC 2998): 0.0236 µM
GI50 (HCT-116): 0.00907 µM
GI50 (HCT-15): 0.00514 µM
GI50 (HCT-29): 0.0076 µM
GI50 (KM12): 0.0108 µM
GI50 (SW-620): 0.00667 µM
GI50 (SF-268): 0.0122 µM
GI50 (SF-295): 0.0114 µM
GI50 (SF-539): 0.00876 µM
GI50 (SNB-19): 0.0139 µM
GI50 (SNB-75): 0.0108 µM
GI50 (U-251): 0.00797 µM
GI50 (LOX IMVI): 0.00853 µM
GI50 (Malme-3M): 0.0121 µM
GI50 (M14): 0.0106 µM
GI50 (MDA-MB-435): 0.0039 µM
GI50 (SK-MEL-2): 0.021 µM
GI50 (SK-MEL-28): 0.017 µM
GI50 (SK-MEL-5): 0.0146 µM
GI50 (UACC-257): 0.0227 µM
GI50 (UACC-62): 0.0159 µM
GI50 (IGROV-1): 0.0133 µM
GI50 (OVCAR-3): 0.00637 µM
GI50 (OVCAR-4): 0.0129 µM
GI50 (OVCAR-5): 0.0118 µM
GI50 (OVCAR-8 [12]): 0.0147 µM
GI50 (NCI/ADR-RES [13]): 0.00824 µM
GI50 (SK-OV-3): 0.0139 µM
GI50 (786-0): 0.0132 µM
GI50 (A498): 0.0134 µM
GI50 (ACHN): 0.0084 µM
GI50 (CAKI-1): 0.0157 µM
GI50 (RXF 393): 0.00875 µM
GI50 (SN12C): 0.0158 µM
GI50 (TK-10): 0.0163 µM
GI50 (UO-31): 0.01 µM
GI50 (PC-3): 0.0107 µM
GI50 (DU-145): 0.00889 µM
GI50 (MCF7 [14]): 0.0108 µM
GI50 (MDA-MB-231): 0.0143 µM
GI50 (Hs-578T): 0.0112 µM
GI50 (BT-549): 0.0241 µM
GI50 (T47D): 0.0164 µM
GI50 (MDA-MB-468): 0.00909 µM
Ratio IC50 [15]: 0.55
